Data published in ChEMBL document CHEMBL4428067, “Drug Discovery against Psoriasis: Identification of a New Potent FMS-like Tyrosine Kinase 3 (FLT3) Inhibitor, 1-(4-((1H-Pyrazolo[3,4-d]pyrimidin-4-yl)oxy)-3-fluorophenyl)-3-(5-(tert-butyl)isoxazol-3-yl)urea, That Showed Potent Activity in a Psoriatic Animal Model” (J Med Chem, 2016).
Activity calls are given as the source filed them. No cut-off for these calls is given here.

How the values were obtained:
[1] = biological target: T1, Receptor-type tyrosine-protein kinase FLT3 (Mus musculus) (UniProt Q00342); test: (§1) Inhibition of FLT3 in Balb/c mouse BMDCs assessed as suppression of FLT3L-induced pDC formation measured as upper right quadrant cells level treated on day 9 post 9 days of FLT3L-stimulation measured after 24 hrs by CD11c PerCP and CD45R/B220 FITC staining based flow cytometric analysis (reference value: 14.9%); set-up: scale not given: the % may be the effect or the level left
T1 sequence (whole entry): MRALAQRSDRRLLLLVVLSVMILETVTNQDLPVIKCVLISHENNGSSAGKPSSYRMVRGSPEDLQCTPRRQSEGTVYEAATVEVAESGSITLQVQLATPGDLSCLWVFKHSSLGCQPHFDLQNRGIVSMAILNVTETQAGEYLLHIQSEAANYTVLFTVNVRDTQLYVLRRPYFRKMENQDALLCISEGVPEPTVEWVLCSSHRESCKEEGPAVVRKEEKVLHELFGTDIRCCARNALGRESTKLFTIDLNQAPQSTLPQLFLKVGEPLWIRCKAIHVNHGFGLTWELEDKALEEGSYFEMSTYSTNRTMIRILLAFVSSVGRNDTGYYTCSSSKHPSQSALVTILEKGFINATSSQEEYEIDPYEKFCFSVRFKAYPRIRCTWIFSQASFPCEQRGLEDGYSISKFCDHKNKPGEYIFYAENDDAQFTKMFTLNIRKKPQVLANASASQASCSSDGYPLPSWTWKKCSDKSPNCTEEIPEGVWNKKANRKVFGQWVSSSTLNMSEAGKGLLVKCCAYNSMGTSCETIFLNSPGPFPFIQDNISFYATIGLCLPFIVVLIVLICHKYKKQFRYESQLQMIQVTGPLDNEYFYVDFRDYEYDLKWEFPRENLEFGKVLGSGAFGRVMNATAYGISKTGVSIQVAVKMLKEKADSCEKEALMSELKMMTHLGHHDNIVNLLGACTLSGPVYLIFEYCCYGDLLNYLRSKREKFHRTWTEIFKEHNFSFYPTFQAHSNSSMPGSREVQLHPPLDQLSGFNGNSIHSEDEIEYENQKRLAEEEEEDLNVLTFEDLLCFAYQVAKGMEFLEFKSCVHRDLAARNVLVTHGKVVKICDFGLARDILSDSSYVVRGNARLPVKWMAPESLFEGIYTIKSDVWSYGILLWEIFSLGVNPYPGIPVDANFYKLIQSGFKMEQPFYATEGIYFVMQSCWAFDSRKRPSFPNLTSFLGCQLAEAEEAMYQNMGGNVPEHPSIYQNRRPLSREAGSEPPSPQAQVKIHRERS
In short: (§2)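 BALB/c bone marrow cells were cultured at 1×10^6/ml with FLT3L in supplemented RPMI-1640 for 9 days. Compound in DMSO or 0.1% DMSO was added on day 9 for 24 h. Cells were stained for 30 min with CD11c PerCP plus B220 FITC (pDC: CD11c+ B220+) or MHC II FITC (mDC: CD11c+ MHC II+), then analysed by flow cytometry. Three independent experiments.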

Mus musculus [2] = species: Mus musculus; test: Antipsoriatic activity in K14-VEGF transgenic mouse model of psoriasis assessed as decrease in VEGF expression in psoriatic lesion at 0.05% applied tropically over lesion for continuous 29 days by immunohistochemical analysis relative to vehicle control; format: functional; set-up: scale not given: the % may be the effect or the level left
In short: (§3)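 K14-VEGF mice were treated topically with 0.05% cream or vehicle for 29 days, n=3 per group. Ear skin was paraffin-embedded, cut into 4-µm sections and immunostained. Staining was quantified in 5 random fields, reported as mean ± SD.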

Mus musculus [3] = species: Mus musculus; test: Antipsoriatic activity in K14-VEGF transgenic mouse model of psoriasis assessed as reduction in infiltrated lymphocytes at 0.05% applied tropically over lesion for continuous 29 days by H and E staining method relative to vehicle control; format: functional, organism-based
In short: (§4)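 Homozygous K14-VEGF mice, 3–4 months old, with moderate to serious psoriasis; n=3 per group. Cream with 0.05% compound or vehicle cream smeared on lesions. Head and neck tissue sections taken after 29 days of treatment and HE-stained. Baker pathological score from 5 random fields, given as mean and SD. Epidermal thickness from 8 random fields, given as mean ± SEM.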

Mus musculus [4] = species: Mus musculus; test: Antipsoriatic activity in K14-VEGF transgenic mouse model of psoriasis assessed as upper left quadrant FLT3+/CD11c+/B220+ pDC cells in psoriatic plaque lesion at 0.05% applied tropically over lesion for continuous 29 days by flow cytometric analysis (reference value: 58.4%); format: functional
Mus musculus [5] = species: Mus musculus; test: Antipsoriatic activity in K14-VEGF transgenic mouse model of psoriasis assessed as lower left quadrant FLT3+/CD11c+/MHC-II+ mDC cells in psoriatic plaque lesion at 0.05% applied tropically over lesion for continuous 29 days by flow cytometric analysis (reference value: 35.2%)
Mus musculus [6] = species: Mus musculus; test: Antipsoriatic activity in K14-VEGF transgenic mouse model of psoriasis assessed as reduction in epidermal thickness at 0.05% applied tropically over lesion for continuous 29 days by H and E staining method relative to vehicle control; format: functional, organism-based; in short: as §4
[7] = biological target: T1, Receptor-type tyrosine-protein kinase FLT3 (Mus musculus); test: as §1, with “mDC” for “pDC”, “lower” for “upper”, “I-A/I-E (MHC class II)” for “CD45R/B220”, “3.49%)” for “14.9%)”; set-up: scale not given: the % may be the effect or the level left; in short: as §2
Mus musculus [8] = species: Mus musculus; test: Antipsoriatic activity in K14-VEGF transgenic mouse model of psoriasis assessed as upper left quadrant FLT3+/CD11c+/B220+ pDC cells in psoriatic plaque lesion at 0.05% applied tropically over lesion for continuous 29 days by flow cytometric analysis (reference value: 36.1%); format: functional
Mus musculus [9] = species: Mus musculus; test: Downregulation of IL17 expression in K14-VEGF transgenic mouse model of psoriasis at 0.05% applied tropically over lesion for 29 days by ELISA; format: functional, organism-based
In short: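 K14-VEGF mice were treated for 29 days with 0.05% cream or vehicle, n=3 each. At termination, blood was held at 4 °C for 12 h and then centrifuged. Plasma IFN-γ and IL-17 were measured by ELISA, mean ± SD.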

Mus musculus [10] = species: Mus musculus; test: Antipsoriatic activity in K14-VEGF transgenic mouse model of psoriasis assessed as reduction in focal parakeratinosis at 0.05% applied tropically over lesion for continuous 29 days by H and E staining method relative to vehicle control; format: functional, organism-based; in short: as §4
[11] = biological target: T1, Receptor-type tyrosine-protein kinase FLT3 (Mus musculus); test: as §1, with “mDC” for “pDC”, “lower left” for “upper right”, “I-A/I-E (MHC class II)” for “CD45R/B220”, “43.7%)” for “14.9%)”; set-up: scale not given: the % may be the effect or the level left; in short: as §2
Mus musculus [12] = species: Mus musculus; test: Antipsoriatic activity in K14-VEGF transgenic mouse model of psoriasis assessed as decrease in CD31 expression in psoriatic lesion at 0.05% applied tropically over lesion for continuous 29 days by immunohistochemical analysis relative to vehicle control; format: functional; set-up: scale not given: the % may be the effect or the level left; in short: as §3
Mus musculus [13] = species: Mus musculus; test: Antipsoriatic activity in K14-VEGF transgenic mouse model of psoriasis assessed as upper left quadrant DC cells expressing FLT3 and CD11c in psoriatic plaque lesion at 0.05% applied tropically over lesion for continuous 29 days by flow cytometric analysis (reference value: 9.62%); format: functional
Mus musculus [14] = species: Mus musculus; test: Antipsoriatic activity in K14-VEGF transgenic mouse model of psoriasis assessed as decrease in STAT3 phosphorylation in psoriatic lesion at 0.05% applied tropically over lesion for continuous 29 days by immunohistochemical analysis relative to vehicle control; format: functional; set-up: scale not given: the % may be the effect or the level left; in short: as §3
Mus musculus [15] = species: Mus musculus; test: Antipsoriatic activity in K14-VEGF transgenic mouse model of psoriasis assessed as reduction in Baker scores at 0.05% applied tropically over lesion for continuous 29 days by H and E staining method relative to vehicle control; format: functional, organism-based; in short: as §4

With `CC(C)(C)c1cc(NC(=O)Nc2ccc(Oc3ncnc4[nH]ncc34)c(F)c2)no1` the Activity [1] was 7.84%, the Activity (Mus musculus [2]) was 90% and the Activity (Mus musculus [3]) was “Active”. The Activity (Mus musculus [4]) was 79.4%, the Activity (Mus musculus [5]) was 8.58% and the Activity (Mus musculus [6]) was “Active”. For the same compound, the Activity [7] was 5.15%, the Activity (Mus musculus [8]) was 9.6% and the Activity (Mus musculus [9]) was “Active”. For the same compound, the Activity (Mus musculus [10]) was “Active”, the Activity [11] was 54.7% and the Activity (Mus musculus [12]) was 94%. The Activity (Mus musculus [13]) was 3.22%, the Activity (Mus musculus [14]) was 64% and the Activity (Mus musculus [15]) was “Active”.
